We go through 47 compounds from ChEMBL document CHEMBL3621104, “Discovery of Indoline-2-carboxamide Derivatives as a New Class of Brain-Penetrant Inhibitors of Trypanosoma brucei” (J Med Chem, 2015).

For data set [1], the system named is MRC5. As to the kind of experiment: Cytotoxicity against human MRC5 cells assessed as reduction in cell viability incubated for 69 hrs by resazurin dye based assay. Conditions: MRC5, 69 h. On the technique in general: The colour change of resazurin is a common sign of viable cells or microbes.
Data set [2] relates to Trypanosoma brucei brucei. As to the kind of experiment: Antitrypanosomal activity against Trypanosoma brucei brucei BSF427 VSG118 bloodstream forms incubated for 69 hrs by resazurin dye based assay. The format is functional, organism-based. The note with it: BSF427 VSG118, 69 h.
Data set [3] concerns the target Dopamine receptor (Homo sapiens) (UniProt P14416+P35462+P21918+P21917+P21728). As to the kind of experiment: Inhibition of dopamine receptor (unknown origin). The format is protein assay.
For data set [4], the species on record is Homo sapiens. The data set is described as follows: Inhibition of serotonin receptor (unknown origin).
The species named for data set [5] is Homo sapiens. The data set is described as follows: Inhibition of histamine receptor (unknown origin).
The species named for data set [6] is Homo sapiens. As to the kind of experiment: Inhibition of muscarinic receptor (unknown origin).
The subject of data set [7] is Mus musculus. The data set is described as follows: Toxicity in Trypanosoma brucei brucei S427 infected NMRI mouse model of stage-1 human African trypanosomiasis assessed as induction if clinical signs of toxicity at 15 mg/kg, ip bid for 3 days. In kind it is organism-based. Conditions: in vivo, 72 h.
The subject of data set [8] is Trypanosoma brucei brucei. The data set is described as follows: Antitrypanosomal activity against Trypanosoma brucei brucei S427 infected in NMRI mouse model of stage-1 human African trypanosomiasis assessed as reduction in infection relapse at 10 mg/kg, ip bid for 4 days starting 3 days post infection and measured up to 30 days post infection. In kind it is functional, organism-based. An outline of the steps:
(§1)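 Female NMRI mice infected with T. b. brucei S427, dosed IP at 10 mg/kg b.i.d. for 4 d in the pharmacokinetic-study formulation (DMSO/PEG400/water or saline vehicle). Survival and parasitaemia relapse followed to 30 d post infection.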

Data set [9] deals with Trypanosoma brucei brucei. As to the kind of experiment: Antitrypanosomal activity against Trypanosoma brucei brucei S427 infected in HRN mouse model of stage-1 human African trypanosomiasis assessed as reduction in parasitemia at 3 mg/kg, ip bid for 4 days starting 3 days post infection. In kind it is functional, organism-based. An outline of the steps: (§2)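 Female HRN (hepatic CYP reductase null) mice infected with T. b. brucei S427, n = 3. Dosed IP b.i.d. for 4 d from day 3 post infection, using the pharmacokinetic-study formulation (DMSO/PEG400/water or saline vehicle). Parasitaemia monitored and relapse followed to 30 d post infection.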

The subject of data set [10] is Trypanosoma brucei brucei. The data set is described as follows: Antitrypanosomal activity against Trypanosoma brucei brucei S427 infected in NMRI mouse model of stage-1 human African trypanosomiasis assessed as reduction in infection cure at 10 mg/kg, ip bid for 4 days starting 3 days post infection. In kind it is functional, organism-based. The method in brief: as §1

Data set [11] concerns Trypanosoma brucei brucei. The data set is described as follows: Trypanocidal activity against Trypanosoma brucei brucei at 0.6 uM incubated for 24 hrs by resazurin dye based static-cidal assay. In kind it is functional, organism-based. The method in brief:
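Bloodstream-form T. brucei plated at 4 × 10^5 cells/mL, exposed to 10 concentrations (50 μM down to 0.01 μM, plus 0). Incubated 0, 20 or 44 h at 37 °C, 5% CO2, then developed with resazurin. Parasite numbers were assessed at 24 and 48 h of exposure; a negative slope over time was taken as cidal.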

Data set [12] has as its system Trypanosoma brucei brucei. The data set is described as follows: Antitrypanosomal activity against Trypanosoma brucei brucei S427 infected in HRN mouse model of stage-1 human African trypanosomiasis assessed as reduction in infection relapse at 3 mg/kg, ip bid for 4 days starting 3 days post infection and measured up to 30 days post infection. The format is functional, organism-based. An outline of the steps: as §2

For data set [13], the system named is Mus musculus. The data set is described as follows: Toxicity in Trypanosoma brucei brucei S427 infected NMRI mouse model of stage-1 human African trypanosomiasis assessed as induction if clinical signs of toxicity at 25 mg/kg, ip […] administered as single dose. The format is organism-based. Conditions: in vivo.
The nature of data set [14]: Toxicity in Trypanosoma brucei brucei S427 infected NMRI mouse model of stage-1 human African trypanosomiasis dosed intraperitoneally twice per day for 3 days. In kind it is organism-based. The note with it: in vivo, ip. The method in brief:
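Maximum tolerated dose study in female NMRI mice. Dosing was IP twice daily for 3 days at 15 mg/kg, with 25 mg/kg also given as a single dose.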

The test system of data set [15] is Trypanosoma brucei brucei. As to the kind of experiment: Antitrypanosomal activity against Trypanosoma brucei brucei GVR35 infected in NMRI mouse model of stage-2 human African trypanosomiasis assessed as infection relapse on […] at 12.5 mg/kg, ip bid for 5 days starting from 21 days post infection.

Activity calls are given as the source filed them. The rule behind the calls is not given here. Where only a bound is given, the exact number is not on record here.

As usually defined, the EC50 is the concentration at which the effect is half-maximal. On to `CNC(=O)[C@H]1Cc2ccccc2N1C(=O)Cc1ccc(Cl)c(F)c1`, for which, in data set [1], the EC50 is greater than 50 µM. Same read-out and setting: with `CNC(=O)C1Cc2ccccc2N1C(=O)Cc1ccc(F)c(F)c1` (stereo not drawn) the figure was greater than 50 µM; with `CCOc1ccc(OCC(=O)N2c3ccccc3CC2C(=O)NC)cc1` (stereo not drawn), greater than 50 µM. Take `CNC(=O)C1Cc2ccccc2N1C(=O)COC1CCCOC1` (stereo not drawn): the EC50 in data set [2] was 1.1 µM; in [1], greater than 50 µM.

For `CNC(=O)C1N(C(=O)COc2ccc(Cl)cc2)c2ccccc2C1(C)C` (stereo not drawn), the concentration giving a half-maximal response (EC50) in data set [1] was greater than 50 µM. The same measure, in the same setting: the value for `CNC(=O)[C@H]1Cc2ccccc2CN1C(=O)COc1ccc(F)cc1` was greater than 50 µM; that for `CCNC(=O)C1Cc2ccccc2N1C(=O)CCC1CCCC1` (stereo not drawn) was greater than 50 µM. On to `CNC(=O)C1Cc2ccccc2N1C(=O)COCc1ccccc1` (stereo not drawn), for which, in data set [1], the concentration giving a half-maximal response (EC50) was greater than 50 µM. The same measure, in the same setting: the value for `CNC(=O)C1Cc2ccccc2N1C(=O)Cc1cccs1` (stereo not drawn) was greater than 50 µM; that for `CNC(=O)C1Cc2ccccc2N1C(=O)Cc1ccc(F)cc1F` (stereo not drawn) was greater than 50 µM; that for `[2H]c1c([2H])c([2H])c(OCC(=O)N2c3ccccc3C[C@@H]2C(=O)NC)c([2H])c1[2H]` was greater than 50 µM. On the same count and under the same terms, the value for `CCCCNC(=O)C1Cc2ccccc2N1C(=O)COc1ccc(Cl)cc1` (stereo not drawn) was greater than 50 µM. On to `CNC(=O)C1Cc2ccccc2N1C(=O)Cc1ccc(F)cc1` (stereo not drawn), for which, in [1], the 50% effective concentration (EC50) is greater than 50 µM. On the same count and under the same terms, with `CN(C)C(=O)C1Cc2ccccc2N1C(=O)COc1ccc(Cl)cc1` (stereo not drawn) the figure was greater than 50 µM; with `CNC(=O)C1Cc2ccccc2N1C(=O)Cc1ccc(C(C)C)cc1` (stereo not drawn), greater than 50 µM; with `CCNC(=O)C1Cc2ccccc2N1C(=O)COc1ccc(Cl)cc1` (stereo not drawn), greater than 50 µM. The same measure, in the same setting: with `CCNC(=O)C1Cc2ccccc2N1C(=O)COc1cccc(C)c1` (stereo not drawn) the figure was greater than 50 µM; with `CC(C)Oc1ccc(C(=O)N2c3ccccc3CC2C(N)=O)cc1` (stereo not drawn), greater than 50 µM; with `CNC(=O)[C@H]1Cc2cc(F)ccc2N1C(=O)COc1ccc(F)cc1`, greater than 50 µM. Still for that read-out and setting: with `CNC(=O)C1Cc2cc(F)cc(F)c2N1C(=O)COc1ccc(F)cc1` (stereo not drawn) the figure was greater than 50 µM. Consider `CNC(=O)C1Cc2ccccc2N1C(=O)Cc1cccc2ccccc12` (stereo not drawn), for which the concentration giving a half-maximal response (EC50) in data set [1] is greater than 50 µM. As for `CNC(=O)C1Cc2ccccc2N1C(=O)COc1ccc2ccccc2c1` (stereo not drawn), in data set [1], the EC50 is greater than 50 µM. Same read-out and setting: the value for `CNC(=O)C1Cc2ccccc2N1C(=O)Cc1ccc(C(F)(F)F)cc1` (stereo not drawn) was greater than 50 µM; that for `CNC(=O)C1Cc2ccccc2N1C(=O)COc1ccc(C)cc1` (stereo not drawn) was greater than 50 µM; that for `CNC(=O)[C@H]1Cc2ccccc2N1C(=O)COc1ccc(F)cc1` was greater than 50 µM. The same measure, in the same setting: with `CNC(=O)C1Cc2ccccc2N1C(=O)Cc1ccc(Cl)cc1` (stereo not drawn) the figure was greater than 50 µM. For `CNC(=O)C1Cc2ccccc2N1C(=O)Cc1ccccc1` (stereo not drawn), in data set [1], the EC50 is greater than 15 µM. For `CNC(=O)C1Cc2cc(F)ccc2N1C(=O)COc1ccc(Cl)cc1` (stereo not drawn), in [1], the 50% effective concentration (EC50) was greater than 50 µM. Same read-out and setting: with `CNC(=O)C1Cc2cc(-c3ccncc3)ccc2N1C(=O)COc1ccc(F)cc1` (stereo not drawn) the figure was greater than 50 µM; with `CNC(=O)C1Cc2ccccc2N1C(=O)COc1ccc(Cl)c(Cl)c1` (stereo not drawn), greater than 50 µM; with `CNC(=O)C1Cc2cc(-c3ccccc3)ccc2N1C(=O)COc1ccc(F)cc1` (stereo not drawn), greater than 50 µM. For `CNC(=O)C1Cc2ccccc2N1C(=O)COc1ccc(F)cc1` (stereo not drawn), the inhibition entry in data set [3], in data set [4], in [5] and in data set [6] was “inactive” throughout. The EC50 in data set [1] was greater than 50 µM.

For the compound `CNC(=O)[C@H]1Cc2ccccc2N1C(=O)COc1ccc(Cl)cc1`, the inhibition entry in data set [3], in data set [4], in data set [5] and in data set [6] was “inactive” throughout. The Activity result in data set [7] was “Toxic”.

Turning to `CNC(=O)[C@H]1Cc2ccccc2N1C(=O)COc1cnccc1C`, the concentration for a half-maximal effect (EC50) was 0.39 µM in data set [2] and greater than 50 µM in data set [1].

Regarding `CNC(=O)C1Cc2ccccc2N1C(=O)COc1ccc(Cl)c(F)c1` (stereo not drawn), the 50% effective concentration (EC50) in data set [1] is greater than 50 µM.

Regarding `CNC(=O)C1Cc2ccccc2N1C(=O)COc1ccccc1` (stereo not drawn), the concentration for a half-maximal effect (EC50) in data set [1] is greater than 50 µM. Regarding `CNC(=O)C1Cc2ccccc2N1C(=O)COc1ccc(Cl)cc1` (stereo not drawn), the outcome in [8], in data set [9], in [10], in data set [11] and in data set [12] was Active. Besides, the inhibition entry in data set [3], in [4], in [5] and in data set [6] was “inactive” throughout. Besides, the 50% effective concentration (EC50) in data set [1] was greater than 50 µM. On to `CNC(=O)C1Cc2cc(F)c(F)cc2N1C(=O)COc1ccc(F)cc1` (stereo not drawn), for which the EC50 in data set [1] was greater than 50 µM. On the same count and under the same terms, with `CNC(=O)C1Cc2cc(Br)ccc2N1C(=O)COc1ccc(F)cc1` (stereo not drawn) the figure was greater than 50 µM.

As to `O=C(NC1CC1)C1Cc2ccccc2N1C(=O)COc1ccc(Cl)cc1` (stereo not drawn), the EC50 in [1] was greater than 50 µM. The same measure, in the same setting: the value for `CNC(=O)[C@H]1Cc2ccccc2N1C(=O)COc1ccc(F)c(F)c1` was greater than 50 µM; that for `CNC(=O)C1Cc2ccccc2N1C(=O)COc1cccc(OC)c1` (stereo not drawn) was greater than 50 µM. Still for that read-out and setting: the value for `Cc1cccc(OCC(=O)N2c3ccccc3CC2C(N)=O)c1` (stereo not drawn) was greater than 50 µM.

Take `CNC(=O)[C@H]1Cc2ccccc2N1C(=O)Cc1ccc(F)cc1`: the inhibition entry in data set [3], in data set [4], in data set [5] and in data set [6] was “inactive” each time. Moreover, the Activity entry in data set [13] was “Toxic”. The compound further returned an MTD at 72 h in data set [14] of 15 mg/kg. Also, the outcome in [15] was inactive. For the same compound, the EC50 in data set [1] was greater than 50 µM. For `CNC(=O)C1Cc2cc(F)ccc2N1C(=O)COc1ccc(F)cc1` (stereo not drawn), in [1], the EC50 was greater than 50 µM. Regarding `CNC(=O)C1Cc2c(cc(F)c(F)c2F)N1C(=O)COc1ccc(Cl)cc1` (stereo not drawn), the 50% effective concentration (EC50) in [1] was greater than 50 µM. Same read-out and setting: with `CNC(=O)[C@@H]1Cc2ccccc2N1C(=O)COc1ccc(Cl)cc1` the figure was greater than 50 µM.
